Assay results published in ChEMBL document CHEMBL3102839, “Growth inhibitory activity for cancer cell lines of lapachol and its natural and semi-synthetic derivatives” (Bioorg Med Chem Lett, 2014).

Columns and labels:
[1] = test system: PC-3; assay: Growth inhibition of human PC3 cells by MTT assay; format: functional, cell-based
In short: (§1)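 In vitro MTT colorimetric read-out of growth inhibition. Each compound was run across a six-line human cancer panel chosen for differing resistance to pro-apoptotic stimuli. IC50 was taken as the growth inhibitory concentration. No reference drug was included.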

[2] = Growth inhibition of human U373 cells by MTT assay; format: functional, cell-based, U-373MG ATCC; conditions: U373 MG; in short: as §1
[3] = Chemical stability of the compound in cell culture medium assessed as compound recovery after 72 hrs; format: physicochemical; conditions: read-out: Drug recovery
[4] = test system: A549; assay: Growth inhibition of human A549 cells by MTT assay; format: functional, cell-based; in short: as §1
[5] = test system: SK-MEL-28; assay: Growth inhibition of human SK-MEL-28 cells by MTT assay; format: functional, cell-based; in short: as §1
[6] = test system: LoVo; assay: Growth inhibition of human LoVo cells by MTT assay; format: functional, cell-based; in short: as §1
[7] = Growth inhibition of human Hs683 cells by MTT assay; format: functional, cell-based; conditions: Hs 683; in short: as §1
[8] = test system: Lu1; assay: Growth inhibition of human Lu1 cells; format: functional; conditions: read-out: ED50 (the source's name)
[9] = test system: KB; assay: Growth inhibition of human KB cells; format: functional; conditions: read-out: ED50 (the source's name)
[10] = Growth inhibition of hTERT expressing human RPE1 cells; format: functional, TERT-RPE1; conditions: RPE-1, read-out: ED50 (the source's name)
[11] = test system: LNCaP; assay: Growth inhibition of human LNCAP cells; format: functional; conditions: read-out: ED50 (the source's name)
[12] = test system: Col2; assay: Growth inhibition of human Col2 cells; format: functional; conditions: read-out: ED50 (the source's name)

| IC50 [1] | remaining at 72 h [3] | IC50 [4] | IC50 [5] | IC50 [6] | EC50 [9] | EC50 [11] | SMILES | IC50 [2] | IC50 [7] | EC50 [8] | EC50 [10] | EC50 [12] |
| --- | --- | --- | --- | --- | --- | --- | --- | --- | --- | --- | --- | --- |
| 43 µM | > 95% | 49 µM | 50 µM | 50 µM |  |  | CCCCCCCCCCCCCC(=O)OC1=C(CC=C(C)C)C(=O)c2ccccc2C1=O | > 100 µM | 89 µM |  |  |  |
| 91 µM |  | > 100 µM | > 100 µM | 42 µM |  |  | O=C1C(O)=C(Cc2ccccc2)C(=O)c2ccccc21 | > 100 µM | > 100 µM |  |  |  |
| 42 µM |  | 36 µM | 27 µM | 57 µM |  |  | COC1=C(CC=C(C)C)C(=O)c2ccccc2C1=O | 78 µM | 36 µM |  |  |  |
| 12 µM |  | 12 µM | 28 µM | 7 µM |  |  | CC(C)=CCC/C(C)=C/CC1=C(O)C(=O)c2ccccc2C1=O | 48 µM | 11 µM |  |  |  |
| 38 µM |  | 33 µM | 29 µM | 32 µM |  |  | CC(C)=CCOC1=C(CC=C(C)C)C(=O)c2ccccc2C1=O | > 100 µM | 41 µM |  |  |  |
| 28 µM |  | 26 µM | 23 µM | 22 µM |  |  | C=CCOC1=C(CC=C(C)C)C(=O)c2ccccc2C1=O | 75 µM | 28 µM |  |  |  |
| 35 µM | > 95% | 38 µM | 33 µM | 29 µM |  |  | CCCCCCCCCCCCCCCC(=O)OC1=C(CC=C(C)C)C(=O)c2ccccc2C1=O | 54 µM | 48 µM |  |  |  |
| > 100 µM |  | > 100 µM | > 100 µM | 82 µM |  |  | O=C1C(O)=C(/C=C/c2ccccc2)C(=O)c2ccccc21 | > 100 µM | 42 µM |  |  |  |
| > 100 µM |  | > 100 µM | > 100 µM | > 100 µM |  |  | CCOC1=C(CC=C(C)C)C(=O)c2ccccc2C1=O | > 100 µM | > 100 µM |  |  |  |
| 27 µM |  | 34 µM | 31 µM | 25 µM | 12.2 µM | 12.2 µM | CC(C)=CCC1=C(Cl)C(=O)c2ccccc2C1=O | 26 µM | 33 µM | 12.2 µM | 12.2 µM | 12.2 µM |
| > 100 µM |  | > 100 µM | > 100 µM | > 100 µM |  |  | CCCOC1=C(CC=C(C)C)C(=O)c2ccccc2C1=O | > 100 µM | > 100 µM |  |  |  |
| 65 µM | > 95% | 59 µM | 73 µM | 57 µM |  |  | CCCCCCCC/C=C\CCCCCCCC(=O)OC1=C(CC=C(C)C)C(=O)c2ccccc2C1=O | 84 µM | 85 µM |  |  |  |
| 27 µM | > 95% | 35 µM | 18 µM | 27 µM |  |  | CCCCCCCCCCCC(=O)OC1=C(CC=C(C)C)C(=O)c2ccccc2C1=O | 31 µM | 18 µM |  |  |  |
| > 100 µM | > 95% | > 100 µM | > 100 µM | > 100 µM |  |  | CCCCCCCCCCCCCCCCCC(=O)OC1=C(CC=C(C)C)C(=O)c2ccccc2C1=O | > 100 µM | > 100 µM |  |  |  |
| > 100 µM |  | 58 µM | > 100 µM | > 100 µM |  |  | O=C1C=C(O)C(=O)c2ccccc21 [LAWSONE] | > 100 µM | 31 µM |  |  |  |
| 4 µM | > 95% | 5 µM | 13 µM | 8 µM |  |  | CC(=O)OC1=C(CC=C(C)C)C(=O)c2ccccc2C1=O | 30 µM | 31 µM |  |  |  |

| SMILES | IC50 [1] | remaining at 72 h [3] | IC50 [4] | IC50 [5] | IC50 [6] | EC50 [9] | EC50 [11] | IC50 [2] | IC50 [7] | EC50 [8] | EC50 [10] | EC50 [12] |
| --- | --- | --- | --- | --- | --- | --- | --- | --- | --- | --- | --- | --- |
| CC(C)=CCC1=C(O)C(=O)c2ccccc2C1=O [LAPACHOL] | 4 µM |  | 8 µM | 8 µM | 9 µM |  |  | 8 µM | 11 µM |  |  |  |
